Bioassay records from PubChem.
Most compounds without a hit are left out; they make up all but 1.6% or so of the library.
PABP polyA inh: PABP poly(A) RNA binding inhibitors, primary screen, biochemical, fluorescence polarization, uHTS | calls only at 35 µM | actives 1% (n = 290,000) | AID 2014, 2009;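 also: calls also rest on retests at 20 µM and on dose response follow-up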
RBBP9 inhibitor: human RBBP9 inhibitors, primary screen, biochemical, fluorescence polarization, FP-Rh probe, HTS; Serine hydrolase RBBP9 (Homo sapiens), O75884; recombinant RBBP9; inhibition, % at 7.94 µM; actives 0.2% (n = 220,000);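 active = inhibition above the campaign mean of all tested compounds plus 3 SD, cut at about 14% in these data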
Target sequence (O75884 whole entry, looked up): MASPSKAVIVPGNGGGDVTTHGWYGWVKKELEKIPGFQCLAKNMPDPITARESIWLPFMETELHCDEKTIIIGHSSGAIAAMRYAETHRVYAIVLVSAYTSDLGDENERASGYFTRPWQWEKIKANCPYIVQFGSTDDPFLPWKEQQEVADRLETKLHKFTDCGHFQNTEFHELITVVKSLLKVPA
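Measured by – fluorescence polarization · Test system – RBBP9 protein · Input – 2.5 µM RBBP9 dispensing solution, before mixing · Measure – percent inhibition from mP, scaled between DMSO and no-protein wells · Benchmarks – DMSO-treated enzyme wells and wells lacking RBBP9 · Times – preincubation 30 min plus labeling 45 min at 25 °C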
MLLE-PAM2 inh: inhibitors of PABP1 MLLE–PAM2 peptide binding, primary screen, biochemical, fluorescence polarization, FITC-PAM2, GST-MLLE; Polyadenylate-binding protein 1 (Homo sapiens), P11940; inhibition, % at 20 µM; actives 0.36% (n = 360,000); in the data active = inhibition above about 35%, passing the limit was not always enough
TCR CD3 inh: inhibitors of human TCR-CD3 interaction, primary screen, biochemical, fluorescence, TAMRA-labeled TCR probe | inhibition, % at 9.4 µM | actives 0.37% (n = 360,000); in the data active = inhibition above about 19%;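 also: recombinant mutant TCR 2C K166C tagged with TAMRA read by polarization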
eIF4H inh: human eIF4H binding inhibitors, primary screen, translation initiation inhibitor project, biochemical, uHTS, fluorescence polarization; eIF4H fluorescence polarization binding assay; Eukaryotic translation initiation factor 4H (Homo sapiens), Q15056; actives 0.94% (n = 290,000); inhibition, % at 35 µM;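 also: calls also rest on retests at 20 µM and on dose response follow-up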
Hits are given with their value; 0 = inactive; ? = inconclusive; - = no result given; + = active, no number. Unless noted, no rule for the calls is given here.

SMILES	PABP polyA inh	RBBP9 inhibitor	MLLE-PAM2 inh	TCR CD3 inh	eIF4H inh
COc1ccc(CC(=O)N/N=C/c2ccc(-c3cccc(C(=O)O)c3)o2)cc1OC	+	0	0	0	81.4
O=C(COC(=O)c1ccccc1O)Nc1ncc(Cl)cc1Cl	+	0	0	0	0
C[C@@H]1CNC(=O)c2c(C(=O)N(C)Cc3ccccc3)ncn21	-	-	-	0	-
N#C/C(=C/c1ccc(N2CCOCC2)c([N+](=O)[O-])c1)C(N)=O	+	0	0	0	61.6
O=C(CCN1C(=O)C2CC=C(Cl)CC2C1=O)NCc1ccco1 (stereo not given)	0	0	0	0	0
CN1C(=O)[C@@]2(C3=C(CCCC3=O)OC3=C2C(=O)OC2(CCCCC2)C3)c2ccccc21	-	-	-	0	-
COc1ccc(N2Cc3ccc(C(=O)N/N=C\c4ccc(O)cc4O)cc3C2)cc1	0	-	-	-	64.7
C=C1[C@@H](C)CN[C@@H]1CCO	-	-	-	0	-
O=S1(=O)c2cc(Cl)ccc2N2CCC[C@@H]2CN1Cc1ccc(Cl)c(Cl)c1	-	-	-	0	-
Cc1c(/C=N/NC(=O)C2(O)c3ccccc3-c3ccccc32)cnn1C	0	0	0	0	0
CCc1c(C)sc(NC(=O)c2ccco2)c1C(=O)N1CCOCC1	0	0	39.9	0	0
O=C1CCCCC1Sc1nnc(-c2ccc3c(c2)OCO3)o1 (stereo not given)	+	0	0	0	9.7
CC(C)C[C@H](NC(=O)c1nccs1)C(=O)N1CCC[C@H]1C(=O)NCc1ccccc1	-	-	-	0	-
Cc1cc(O)ccc1NC(=S)NC(=O)c1cncc(Br)c1	0	-	44	0	0
CCCN1C(=O)c2[nH]nc(-c3ccccc3)c2C1c1ccc(C)cc1 (stereo not given)	-	-	-	0	-
N#C/C(=C/c1ccccc1[N+](=O)[O-])C(=O)NCc1ccco1	+	0	0	0	63.1
CC(C)NC(=O)OC[C@H]1O[C@H](C#Cc2ccc(C(C)(C)C)cc2)C=C[C@H]1O	-	-	-	0	-
Cc1c(O)c(=O)n(-c2ccccc2)n1C	-	-	0	0	-
CN(C)S(=O)(=O)c1ccc(C(=O)NC(=O)CSc2ccccc2)cc1	0	0	0	0	0
Cc1c(C(=O)O)cccc1-n1c(C)cc(C=O)c1C	0	0	0	0	72
CS(=O)(=O)N(Cc1ccccc1)c1ccc(C(=O)NCCSCc2ccco2)cc1	0	0	45	0	0
COc1ccc(CCC(=O)Nc2ccc(C)c(S(=O)(=O)N(C)C)c2)cc1OC	0	0	0	0	0
O=[n+]1c2c(n([O-])c3cc(Br)ccc31)CCCC2	0	0	0	0	0
CC(C)[C@@H](C)/C=C/[C@@H](C)[C@H]1CC[C@@H]2[C@]1(C)CCC1[C@]23C=C[C@]2(C[C@@H](O)CC[C@]12C)N(C(=O)Cc1ccccc1)O3 (stereo not given in full)	-	-	-	0	-
NC(=S)N=Nc1c(O)[nH]c2cc(F)c(F)cc12	0	0	40.1	0	0
SMILES	PABP polyA inh	RBBP9 inhibitor	MLLE-PAM2 inh	TCR CD3 inh	eIF4H inh
CCOC(=O)c1cc(-c2ccc(/C=C3/C(=O)NC(=O)C(C#N)=C3C)o2)ccc1Cl	+	0	0	0	?
CC(=O)OCC(=O)NCC1CCN(C(=O)C(=O)c2cc3ccccc3o2)CC1	-	-	-	0	-
O=C(CSc1nc2ccccc2c(=O)n1CCCO)NCc1ccccc1	0	0	38	0	0
COc1cccc(CC(=O)N2CCN(C(=O)C(=O)c3ccc(OC)c(OC)c3)CC2)c1	-	-	-	0	-
COc1cc(CCC(C)=O)ccc1OC(=O)c1c(-c2c(F)cccc2Cl)noc1C	-	-	-	0	-
COC(=O)c1c(NC(=O)CC2Nc3cc(C)c(C)cc3NC2=O)sc(C)c1C (stereo not given)	+	0	0	-	86
COC(=O)[C@]12C[C@H](CC(=O)N3CCSCC3)C(=O)N(Cc3ccccc3)C1=C[C@H](C1CCCC1)O[C@@H]2C	-	-	-	0	-
COC(=O)c1cc2c(c3c4cc(C)ccc4n(S(=O)(=O)c4ccc(C)cc4)c13)C(=O)N(C)C2	-	-	-	0	-
CN(Cc1ccccc1)C(=O)C1CCN(S(=O)(=O)c2ccc3nc4c(c(C(=O)O)c3c2)CCCC4)CC1	0	-	0	0	66
COc1ccc2c(-c3ccccc3)cc(SCC(N)=O)nc2c1	+	0	0	0	80
Cc1cc(C)nc(NN2C(=O)/C(=C/c3ccc(O)cc3)SC2=S)n1	+	0	0	-	?
